Legend:
[1] = molecular target: T1, Adenosine receptor A1 (Homo sapiens) (UniProt P30542); test: Displacement of [125I]AB-MECA from human adenosine A1 receptor expressed in CHO cells at 10 uM; format: cell-based
T1 sequence (whole entry): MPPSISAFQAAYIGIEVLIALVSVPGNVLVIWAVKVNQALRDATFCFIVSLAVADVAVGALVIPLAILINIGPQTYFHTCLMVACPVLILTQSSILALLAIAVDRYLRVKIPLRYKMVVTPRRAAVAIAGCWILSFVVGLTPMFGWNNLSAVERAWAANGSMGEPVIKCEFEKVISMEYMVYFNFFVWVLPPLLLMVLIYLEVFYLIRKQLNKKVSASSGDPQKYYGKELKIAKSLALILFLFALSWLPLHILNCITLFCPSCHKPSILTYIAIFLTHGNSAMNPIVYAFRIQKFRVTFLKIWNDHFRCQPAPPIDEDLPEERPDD
In short: (§1)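 Equilibrium binding on CHO membranes with human A1 (20 µg protein, 60 min) or A3 (10 µg, 120 min) at 25 °C. Buffer 50 mM Tris-HCl pH 8.0, 10 mM MgCl2, 1 mM EDTA, 0.01% CHAPS. Test ligand 10 µM with ~0.1 nM 125I-AB-MECA. Nonspecific binding with 10 µM DPCPX (A1) or 100 µM R-PIA (A3). Filtration, then γ-counting.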

[2] = molecular target: T2, Adenosine receptor A3 (Homo sapiens) (UniProt P0DMS8); test: Displacement of [125I]AB-MECA from human adenosine A3 receptor expressed in CHO cells at 10 uM; format: cell-based; in short: as §1
T2 sequence (whole entry): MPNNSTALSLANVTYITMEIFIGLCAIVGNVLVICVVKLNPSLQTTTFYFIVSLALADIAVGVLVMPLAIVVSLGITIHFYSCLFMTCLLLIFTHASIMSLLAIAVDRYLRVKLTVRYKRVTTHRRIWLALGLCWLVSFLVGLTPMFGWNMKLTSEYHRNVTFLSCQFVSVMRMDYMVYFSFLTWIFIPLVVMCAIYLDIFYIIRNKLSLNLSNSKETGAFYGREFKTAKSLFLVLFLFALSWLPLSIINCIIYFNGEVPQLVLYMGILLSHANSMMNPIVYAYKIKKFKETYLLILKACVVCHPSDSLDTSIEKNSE

[3] = molecular target: Adenosine receptor A2a (Homo sapiens) (UniProt P29274); test: Displacement of [3H]ZM241385 from human adenosine A2A receptor expressed in HEK293 cells at 10 uM; format: cell-based
In short: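 HEK293 membranes with human A2A (30 µg protein) incubated 120 min at 25 °C in 50 mM Tris-HCl pH 7.4 with ~1.7 nM [3H]ZM241385 and 10 µM test ligand. Nonspecific binding defined by 100 µM CGS 21680. Filtration, then liquid scintillation counting.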

[4] = molecular target: T3, Adenosine receptor A2b (Homo sapiens) (UniProt P29275); test: Displacement of [3H]MRS1754 from human adenosine A2B receptor expressed in CHO cells at 10 uM; format: cell-based
T3 sequence (whole entry): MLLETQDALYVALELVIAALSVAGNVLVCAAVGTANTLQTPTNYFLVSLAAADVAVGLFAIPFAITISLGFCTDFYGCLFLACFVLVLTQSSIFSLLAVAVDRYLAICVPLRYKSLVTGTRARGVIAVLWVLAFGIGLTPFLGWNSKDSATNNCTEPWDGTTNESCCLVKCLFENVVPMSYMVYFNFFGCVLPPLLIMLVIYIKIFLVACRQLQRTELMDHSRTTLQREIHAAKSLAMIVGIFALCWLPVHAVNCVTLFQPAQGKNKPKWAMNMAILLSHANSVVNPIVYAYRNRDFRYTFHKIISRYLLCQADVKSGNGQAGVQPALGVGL
In short: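 CHO membranes expressing human A2B (20 µg protein) with ~1.2 nM [3H]MRS1754 and 10 µM test ligand, 60 min at 25 °C, in 50 mM Tris-HCl pH 7.4 with 0.1% CHAPS. Nonspecific binding with 1 mM NECA. Filtration, then scintillation counting.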

[5] = molecular target: T1, Adenosine receptor A1 (Homo sapiens); test: Binding affinity to human adenosine A1 receptor expressed in CHO cells assessed as enhancement of DPCPX-induced displacement of [125I]AB-MECA from receptor at 10 uM after 90 mins relative to control; format: cell-based
In short: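 CHO membranes expressing human A1 (20 µg) or A3 (10 µg) preincubated with ~0.1 nM 125I-AB-MECA at 25 °C, 60 min (A1) or 120 min (A3), in 50 mM Tris-HCl pH 8.0, 10 mM MgCl2, 1 mM EDTA, 0.01% CHAPS. Dissociation started with 10 µM DPCPX (A1) or 10 µM Cl-IB-MECA (A3), with or without modulator. Bound ligand read at 90 min (A1) or 120 min (A3); control = 100%. Two assays in duplicate.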

[6] = molecular target: T2, Adenosine receptor A3 (Homo sapiens); test: Binding affinity to human adenosine A3 receptor expressed in CHO cells assessed as enhancement of C1IB-MECA-induced displacement of [125I]AB-MECA from receptor at 10 uM after 120 mins relative to control
[7] = molecular target: T2, Adenosine receptor A3 (Homo sapiens); test: Intrinsic activity at human adenosine A3 receptor expressed in CHO cells assessed as increase in C1IB-MECA-stimulated inhibition of forskolin-induced cAMP release at 10 uM by TR-FRET assay; format: functional, cell-based
In short: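 Forskolin-stimulated cAMP in CHOhA3 cells (~5000/well). Cl-IB-MECA concentration range given with or without 10 µM modulator in stimulation buffer (PBS, 5 mM Hepes pH 7.4, 0.1% BSA, 50 µM rolipram, 50 µM cilostamide), 15 min at room temperature. Forskolin 1 µM added, 30 min at room temperature. TR-FRET cAMP read-out. 100% = cAMP with 10 µM Cl-IB-MECA, 0% = forskolin alone. Three assays in duplicate.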

Chain of Adenosine receptor A2a (Homo sapiens) (P29274 whole entry): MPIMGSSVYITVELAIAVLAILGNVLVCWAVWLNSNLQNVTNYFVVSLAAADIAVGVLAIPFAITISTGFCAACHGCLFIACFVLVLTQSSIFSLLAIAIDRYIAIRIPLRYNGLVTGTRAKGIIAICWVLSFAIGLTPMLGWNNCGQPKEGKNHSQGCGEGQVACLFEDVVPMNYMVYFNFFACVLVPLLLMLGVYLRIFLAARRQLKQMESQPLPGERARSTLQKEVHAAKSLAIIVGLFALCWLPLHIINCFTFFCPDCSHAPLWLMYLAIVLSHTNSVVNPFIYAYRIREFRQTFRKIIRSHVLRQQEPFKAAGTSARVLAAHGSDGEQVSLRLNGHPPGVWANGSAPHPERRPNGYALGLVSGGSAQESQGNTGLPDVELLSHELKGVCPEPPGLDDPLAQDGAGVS

Row | SMILES | Activity [1] | Activity [2] | Activity [3] | Activity [4] | Activity [5] | Activity [6] | Emax [7]
1 | O=C(Nc1cc(Nc2ccc(Cl)c(Cl)c2)nc2ccccc12)C1CCCC1 | 17% | 26% | -74% | -50% | 125% | 169% | –
2 | O=C(Nc1cc(Nc2ccc3cn[nH]c3c2)nc2ccccc12)C1CCCC1 | 61% | 52% | 56% | 90% | 72% | 102% | –
3 | Clc1ccc(Nc2nc3ccccc3c3nc(C4CCCCC4)[nH]c23)cc1Cl | 39% | 3% | 16% | 41% | 120% | 229% | 286%
4 | O=C(Nc1cc(Nc2ccc(Cl)c(Cl)c2)nc2ccccc12)C1CCC1 | 22% | 41% | 38% | 51% | 72% | 149% | –
5 | O=C(Nc1cc(Nc2ccc3c(c2)CCC3)nc2ccccc12)C1CCCCC1 | 20% | 10% | 19% | 42% | 118% | 217% | –
6 | O=C(Nc1cc(Nc2ccccc2)nc2ccccc12)C1CCCC1 | 49% | 33% | 34% | 61% | 104% | 145% | –
7 | O=C(Nc1cc(NCc2ccccc2)nc2ccccc12)C1CCCC1 | 34% | 34% | 49% | 28% | 77% | 107% | –
8 | Cc1ccc(Nc2cc(NC(=O)C3CCCC3)c3ccccc3n2)cc1 | 52% | 27% | 35% | 63% | 115% | 165% | –
9 | O=C(Nc1cc(Nc2ccccc2)nc2ccccc12)c1ccco1 | 73% | 92% | 95% | 60% | 68% | 100% | –
10 | O=C(Nc1cc(Nc2ccc3c(c2)CCC3)nc2ccccc12)C1CCCC1 | 47% | 36% | 14% | 62% | 90% | 147% | –
11 | O=C(Nc1cc(Nc2ccccc2)nc2ccccc12)C1CCCCC1 | 17% | 21% | 5% | 26% | 70% | 210% | –
12 | Cc1ccc(Nc2cc(NC(=O)C3CCCCC3)c3ccccc3n2)cc1 | 63% | -3% | -3% | 64% | 121% | 220% | –
13 | O=C(Nc1cc(Nc2ccc(Cl)c(Cl)c2)nc2ccccc12)c1ccco1 | 11% | 15% | 10% | 13% | 69% | 96% | –
14 | COc1ccc(Nc2cc(NC(=O)C3CCCC3)c3ccccc3n2)cc1 | 24% | 9% | 19% | 35% | 94% | 134% | –
15 | O=C(Nc1cc(Nc2ccc(Cl)c(Cl)c2)nc2ccccc12)c1ccccc1 | 23% | 11% | -20% | 37% | 102% | 112% | –
16 | O=C(Nc1cc(Nc2ccccc2)nc2ccccc12)C1CCC1 | 76% | 73% | 79% | 66% | 79% | 119% | –
17 | O=C(Nc1cc(Nc2ccccc2)nc2ccccc12)c1ccccc1 | 64% | 46% | 75% | 76% | 77% | 100% | –
18 | O=C(Nc1cc(Nc2ccc(Cl)c(Cl)c2)nc2ccccc12)C1CCCCC1 | 12% | 12% | -19% | 17% | 94% | 249% | 223%
19 | O=C(Nc1cc(NC2CCCC2)nc2ccccc12)C1CCCC1 | 80% | 42% | 72% | 14% | 107% | 114% | –
